From ChEMBL document CHEMBL2311328, “Molecular docking and synthesis of novel quinazoline analogues as inhibitors of transcription factors NF-κB activation and their anti-cancer activities” (2013)
The source made the active and inactive calls. The rule behind the calls is not given here.

Columns and labels:
HepG2 [1] = test: Inhibition of TNFalpha-induced NFkappaB (unknown origin)-dependent transcriptional activity expressed in human HepG2 cells at 1 uM incubated for 1 hr prior to TNFalpha induction measured after 6 hrs by dual-luciferase reporter gene assay; format: cell-based
How it was run: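 HepG2 cells in DMEM with 10% FBS were lipofectamine-transfected with 10 ng/well pGL4.32 NF-κB-Luc plus Renilla control. Compound in DMSO was given in fresh medium for 1 h at 37 °C, then TNFα (final 20 ng/ml) for 6 h. Cells were lysed in passive lysis buffer. Firefly light units were normalized to Renilla; one-way ANOVA.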

HepG2 [2] = test: Cytotoxicity against human HepG2 cells assessed as cellular growth at 50 uM incubated for 1 hr prior to TNF alpha stimulation measured after 48 hrs by SRB assay; format: functional
How it was run: (§1)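 HepG2 cells in DMEM with 10% FBS and penicillin/streptomycin were allowed to adhere 24 h, and a T0 plate was fixed. Compound was given for 1 h at 37 °C, with or without 20 ng/ml TNFα, then 48 h more. Cells were stained with 0.4% SRB for 30 min at RT, washed in 1% acetic acid, and solubilized in 10 mM Tris. OD read at 515 nm; one-way ANOVA.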

HepG2 [3] = test: Cytotoxicity against human HepG2 cells assessed as cellular growth at 50 uM after 48 hrs by SRB assay in absence of TNFalpha; format: functional; how it was run: as §1
BT-549 = test: Cytotoxicity against human BT549 cells after 48 hrs by SRB assay; format: functional; conditions: BT-549, 48 h
How it was run: (§2)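 Screened by the NCI Developmental Therapeutics Program in dose-response format. GI50 was determined by the sulforhodamine B protocol.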

T47D = test: Cytotoxicity against human T47D cells after 48 hrs by SRB assay; format: functional; how it was run: as §2
MDA-MB-231 = test: Cytotoxicity against human MDA-MB-231 cells after 48 hrs by SRB assay; format: functional; conditions: MDA-MB-231, 48 h; how it was run: as §2
Hs-578T = test: Cytotoxicity against human Hs578T cells after 48 hrs by SRB assay; format: functional; how it was run: as §2
DU-145 = test: Cytotoxicity against human DU145 cells after 48 hrs by SRB assay; format: functional; conditions: DU-145, 48 h; how it was run: as §2
MCF7 = test: Cytotoxicity against human MCF7 cells after 48 hrs by SRB assay; format: functional; conditions: MCF7, 48 h; how it was run: as §2
UO-31 = test: Cytotoxicity against human UO31 cells after 48 hrs by SRB assay; format: functional; conditions: UO-31, 48 h; how it was run: as §2
PC-3 = test: Cytotoxicity against human PC3 cells after 48 hrs by SRB assay; format: functional; conditions: PC-3, 48 h; how it was run: as §2
SN12C = test: Cytotoxicity against human SN12C cells after 48 hrs by SRB assay; format: functional; how it was run: as §2
TK-10 = test: Cytotoxicity against human TK10 cells after 48 hrs by SRB assay; format: functional; conditions: TK-10, 48 h; how it was run: as §2
CAKI-1 = test: Cytotoxicity against human Caki1 cells after 48 hrs by SRB assay; format: functional; conditions: CAKI-1, 48 h; how it was run: as §2
RXF 393 = test: Cytotoxicity against human RXF393 cells after 48 hrs by SRB assay; format: functional; conditions: RXF 393, 48 h; how it was run: as §2
786-0 = test: Cytotoxicity against human 786-0 cells after 48 hrs by SRB assay; format: functional; conditions: 786-0, 48 h; how it was run: as §2
A498 = test: Cytotoxicity against human A498 cells after 48 hrs by SRB assay; format: functional; conditions: A498, 48 h; how it was run: as §2
[4] = Cytotoxicity against human NCI-ADR-RES cells after 48 hrs by SRB assay; format: functional; how it was run: as §2
[5] = Cytotoxicity against human SKOC3 cells after 48 hrs by SRB assay; format: functional; conditions: SKOC3, 48 h; how it was run: as §2
OVCAR-8 = test: Cytotoxicity against human OVCAR8 cells after 48 hrs by SRB assay; format: functional; conditions: OVCAR-8, 48 h; how it was run: as §2
OVCAR-4 = test: Cytotoxicity against human OVCAR4 cells after 48 hrs by SRB assay; format: functional; conditions: OVCAR-4, 48 h; how it was run: as §2
IGROV-1 = test: Cytotoxicity against human IGROV1 cells after 48 hrs by SRB assay; format: functional; conditions: IGROV-1, 48 h; how it was run: as §2
OVCAR-3 = test: Cytotoxicity against human OVCAR3 cells after 48 hrs by SRB assay; format: functional; conditions: OVCAR-3, 48 h; how it was run: as §2
UACC-257 = test: Cytotoxicity against human UACC257 cells after 48 hrs by SRB assay; format: functional; conditions: UACC-257, 48 h; how it was run: as §2
UACC-62 = test: Cytotoxicity against human UACC62 cells after 48 hrs by SRB assay; format: functional; conditions: UACC-62, 48 h; how it was run: as §2
SK-MEL-2 = test: Cytotoxicity against human SK-MEL-2 cells after 48 hrs by SRB assay; format: functional; conditions: SK-MEL-2, 48 h; how it was run: as §2
SK-MEL-28 = test: Cytotoxicity against human SK-MEL-28 cells after 48 hrs by SRB assay; format: functional; conditions: SK-MEL-28, 48 h; how it was run: as §2
MDA-MB-435 = test: Cytotoxicity against human MDA-MB-435 cells after 48 hrs by SRB assay; format: functional; conditions: MDA-MB-435, 48 h; how it was run: as §2
M14 = test: Cytotoxicity against human M14 cells after 48 hrs by SRB assay; format: functional; conditions: M14, 48 h; how it was run: as §2
LOX IMVI = test: Cytotoxicity against human LOXIMVI cells after 48 hrs by SRB assay; format: functional; how it was run: as §2
Malme-3M = test: Cytotoxicity against human MALME-3M cells after 48 hrs by SRB assay; format: functional; how it was run: as §2
U-251 = test: Cytotoxicity against human U251 cells after 48 hrs by SRB assay; format: functional; conditions: U-251, 48 h; how it was run: as §2
SNB-19 = test: Cytotoxicity against human SNB19 cells after 48 hrs by SRB assay; format: functional; conditions: SNB-19, 48 h; how it was run: as §2
SNB-75 = test: Cytotoxicity against human SNB75 cells after 48 hrs by SRB assay; format: functional; conditions: SNB-75, 48 h; how it was run: as §2
SF-295 = test: Cytotoxicity against human SF295 cells after 48 hrs by SRB assay; format: functional; conditions: SF-295, 48 h; how it was run: as §2
SF-539 = test: Cytotoxicity against human SF539 cells after 48 hrs by SRB assay; format: functional; conditions: SF-539, 48 h; how it was run: as §2
SF-268 = test: Cytotoxicity against human SF268 cells after 48 hrs by SRB assay; format: functional; conditions: SF-268, 48 h; how it was run: as §2
SW-620 = test: Cytotoxicity against human SW620 cells after 48 hrs by SRB assay; format: functional; conditions: SW-620, 48 h; how it was run: as §2
KM12 = test: Cytotoxicity against human KM12 cells after 48 hrs by SRB assay; format: functional; conditions: KM12, 48 h; how it was run: as §2
HCT-15 = test: Cytotoxicity against human HCT15 cells after 48 hrs by SRB assay; format: functional; conditions: HCT-15, 48 h; how it was run: as §2
HCT-116 = test: Cytotoxicity against human HCT116 cells after 48 hrs by SRB assay; format: functional; conditions: HCT-116, 48 h; how it was run: as §2
HCC 2998 = test: Cytotoxicity against human HCC2998 cells after 48 hrs by SRB assay; format: functional; conditions: HCC 2998, 48 h; how it was run: as §2
COLO 205 = test: Cytotoxicity against human COLO205 cells after 48 hrs by SRB assay; format: functional; conditions: COLO 205, 48 h; how it was run: as §2

Which inhibition (HepG2 [1]) does the source give for Oc1ccc(Br)cc1CN1CCN(c2ncnc3ccccc23)CC1 here?
The inhibition was “Active”.

And the Activity (HepG2 [2])?
Its Activity is -29.9%.

And the Activity (HepG2 [3])?
The Activity was -22%.

For Oc1ccccc1CN1CCN(c2ncnc3ccccc23)CC1, which inhibition (HepG2 [1]) is on record?
Its inhibition is “Active”.

And the Activity (HepG2 [2])?
The Activity was -26%.

What about the Activity (HepG2 [3]) of the same compound?
The Activity was -21.7%.

Which inhibition (HepG2 [1]) does the source give for Oc1ccc(CN2CCN(c3nc(-c4ccccc4)nc4ccccc34)CC2)cc1 here?
Its inhibition is “Active”.

What about the Activity (HepG2 [2]) of the same compound?
The Activity was -49.1%.

And the Activity (HepG2 [3])?
The Activity was -37.6%.

For c1ccc(-c2nc(NCCc3ccc4c(c3)OCO4)c3ccccc3n2)cc1, which inhibition (HepG2 [1]) is on record?
The inhibition was “Active”.

And the Activity (HepG2 [2])?
The Activity was -46.8%.

And the Activity (HepG2 [3])?
Its Activity is -30.7%.

For c1ccc2c(NCCc3c[nH]c4ccccc34)ncnc2c1, which GI50 (BT-549) is on record?
The GI50 was 12.3 µM.

And the GI50 (T47D)?
The GI50 was 12 µM.

What about the GI50 (MDA-MB-231) of the same compound?
Its GI50 is 21.9 µM.

What about the GI50 (Hs-578T) of the same compound?
Its GI50 is 60.3 µM.

What about the GI50 (DU-145) of the same compound?
Its GI50 is 27.5 µM.

And the GI50 (MCF7)?
The GI50 was 11.2 µM.

What about the GI50 (UO-31) of the same compound?
The GI50 was 14.5 µM.

What about the GI50 (PC-3) of the same compound?
The GI50 was 19.5 µM.

And the GI50 (SN12C)?
Its GI50 is 30.2 µM.

And the GI50 (TK-10)?
Its GI50 is 20.4 µM.

What about the GI50 (CAKI-1) of the same compound?
The GI50 was 2.2 µM.

And the GI50 (RXF 393)?
The GI50 was 30.9 µM.

What about the GI50 (786-0) of the same compound?
Its GI50 is 33.9 µM.

What about the GI50 (A498) of the same compound?
The GI50 was 2.8 µM.

And the GI50 [4]?
Its GI50 is 5.6 µM.

And the GI50 [5]?
The GI50 was 58.9 µM.

What about the GI50 (OVCAR-8) of the same compound?
Its GI50 is 5.5 µM.

And the GI50 (OVCAR-4)?
Its GI50 is 1.5 µM.

And the GI50 (IGROV-1)?
Its GI50 is 14.1 µM.

What about the GI50 (OVCAR-3) of the same compound?
Its GI50 is 19.1 µM.

What about the GI50 (UACC-257) of the same compound?
The GI50 was 9.8 µM.

And the GI50 (UACC-62)?
The GI50 was 14.1 µM.

And the GI50 (SK-MEL-2)?
Its GI50 is 30.9 µM.

And the GI50 (SK-MEL-28)?
Its GI50 is 25.1 µM.

What about the GI50 (MDA-MB-435) of the same compound?
The GI50 was 10.2 µM.

What about the GI50 (M14) of the same compound?
The GI50 was 24.6 µM.

And the GI50 (LOX IMVI)?
Its GI50 is 15.5 µM.

And the GI50 (Malme-3M)?
Its GI50 is 29.5 µM.

What about the GI50 (U-251) of the same compound?
Its GI50 is 30.9 µM.

And the GI50 (SNB-19)?
The GI50 was 50.1 µM.

And the GI50 (SNB-75)?
Its GI50 is 22.9 µM.

What about the GI50 (SF-295) of the same compound?
Its GI50 is 3.5 µM.

And the GI50 (SF-539)?
The GI50 was 39.8 µM.

And the GI50 (SF-268)?
Its GI50 is 34.7 µM.

And the GI50 (SW-620)?
Its GI50 is 41.7 µM.

And the GI50 (KM12)?
The GI50 was 19.1 µM.

And the GI50 (HCT-15)?
The GI50 was 24 µM.

And the GI50 (HCT-116)?
Its GI50 is 6.3 µM.

What about the GI50 (HCC 2998) of the same compound?
Its GI50 is 26.3 µM.

What about the GI50 (COLO 205) of the same compound?
Its GI50 is 28.2 µM.

What about the inhibition (HepG2 [1]) of the same compound?
Its inhibition is “Active”.

And the Activity (HepG2 [2])?
The Activity was -30%.

And the Activity (HepG2 [3])?
Its Activity is -22.3%.

Which inhibition (HepG2 [1]) does the source give for c1ccc2c(NCCc3ccc4c(c3)OCO4)ncnc2c1 here?
The inhibition was “Active”.

What about the Activity (HepG2 [2]) of the same compound?
The Activity was -28.1%.

And the Activity (HepG2 [3])?
Its Activity is -20.1%.

With Oc1ccc(CN2CCN(c3ncnc4ccccc34)CC2)cc1 as the compound, how does the inhibition (HepG2 [1]) read?
Its inhibition is “Active”.

And the Activity (HepG2 [2])?
The Activity was -13.3%.

What about the Activity (HepG2 [3]) of the same compound?
Its Activity is -5.3%.
